Measured values from different studies.
Compare with care: the assays were run in different laboratories.
Target: Mitogen-activated protein kinase 10 (MAPK10, Homo sapiens, UniProt P53779)

O=C(Nc1cccnn1)N1CCC(=Cc2cccc(Oc3ccc(C(F)(F)F)cn3)c2)CC1 has a remaining binding of 100% (cell-free assay, competition with immobilised ligand; 1 µM).
Cc1cnc(NC2CCOCC2)nc1-n1cnc(C(=O)NC(CN)c2cc(F)cc(Cl)c2)c1 (stereo not drawn) gave a remaining activity of 55% (enzyme activity, inhibitor, radiometric; 1 µM).
With CCCS(=O)(=O)Nc1ccc(F)c(C(=O)c2c[nH]c3ncc(-c4ccc(Cl)cc4)cc23)c1F the inhibition was under 10% (enzyme activity, inhibitor; 1 µM).
For COc1cc(-c2cc(-c3ccc(N4CCNCC4)cc3)cnc2C)cc(OC)c1OC, the inhibition was 1% (enzyme activity, inhibitor; 0.1 µM).
Nc1ncnc2occ(-c3ccc(NC(=O)Nc4cc(C(F)(F)F)ccc4F)cc3)c12 has a remaining signal of 1.3% (cell-free assay, inhibitor; 20 µM).
CC(C)(C)c1nc(-c2cccc(NS(=O)(=O)c3c(F)cccc3F)c2F)c(-c2ccnc(N)n2)s1 has a remaining activity of 118% (enzyme activity, inhibitor, radiometric; 1 µM).
For CN1CC(Oc2cnc(C#N)cc2-c2ccn3nc(NC(=O)C4CC4)cc3c2)C1, the inhibition was 2% (enzyme activity, inhibitor; 1 µM).
CNC(=O)Nc1ccc2c(c1)CC[C@@]21OC(=O)N(CC(=O)N(Cc2ccc(F)cc2)[C@@H](C)C(F)(F)F)C1=O has a remaining binding of 73% (cell-free assay, competition with immobilised ligand; 1 µM).
The remaining activity of Oc1cccc(-c2nc(N3CCOCC3)c3oc4ncccc4c3n2)c1 is reported as 101% (enzyme activity, inhibitor; 10 µM).
With C[C@H](c1ccnc(Nc2nc3ccc(-c4cc(N(C)C)ncn4)cc3[nH]2)c1)N1CCN(C(=O)CC(F)(F)F)CC1 the remaining binding was 81% (cell-free assay, competition with immobilised ligand; 0.1 µM).
With COc1cc(Nc2cnc(C#N)c(O[C@H](C)CN(C)C)n2)ncc1-c1cnn(C)c1 the remaining activity was 97% (enzyme activity, inhibitor, radiometric; 10 µM).
With c1ccc(N2CCN(Cc3nc4ccccc4[nH]3)CC2)nc1 the remaining binding was 100% (binding, competition with immobilised ligand; 1 µM).
The inhibition of CCOc1cc(-c2nncn2C)ccc1Nc1ncc2cc(C)nc(NCC(C)(C)C)c2n1 is reported as 80% (enzyme activity, inhibitor, FRET; 1 µM).
The activity vs control of COc1cc(/C=C/C(=O)CC(=O)/C=C/c2ccc(O)c(OC)c2)ccc1O is reported as 109% (enzyme activity, inhibitor; 1 µM).
CN(C)CC#Cc1ccc(OCCCc2sc(N3CCc4cccc(C(=O)Nc5nc6ccccc6s5)c4C3)nc2C(=O)O)c(F)c1 has a remaining binding of 71% (cell-free assay, competition with immobilised ligand; 1 µM).
O=C1NC(=O)c2cc(Nc3ccc(F)cc3)c(Nc3ccc(F)cc3)cc21 gave a remaining signal of 97.3% (cell-free assay; 0.5 µM).
With Cc1ccc(C(=O)NCc2ccsc2)cc1C#Cc1cn(C(C)C)c2ncnc(N)c12 the activity vs control was 84% (enzyme activity, inhibitor; 1 µM).
Nc1ncnc2c1ncn2[C@@H]1O[C@H](COP(=O)(O)OP(=O)(O)OP(=O)(O)O)[C@@H](O)[C@H]1O gave a ΔTm of 2.73 °C (thermal stability, DSF; 200 µM).
CC1=C(C#N)C(c2ccc3c(c2)c(NC(=O)c2ccccc2C)nn3C)C(C#N)=C(C)N1 gave a remaining binding of 100% (cell-free assay, competition with immobilised ligand; 1 µM).
Clc1ccc(Nc2nnc(Cc3ccncc3)c3ccccc23)cc1 has a remaining signal of 116% (cell-free assay; 0.5 µM).
For CNC(=O)c1cc(Oc2ccc(NC(=O)Nc3ccc(Cl)c(C(F)(F)F)c3)cc2)ccn1, the inhibition was 66% (enzyme activity, inhibitor; 10 µM).
The remaining binding of O=C(NC[C@@H]1[C@H]2CN(C(=O)OCc3cc(C(F)(F)F)cc(C(F)(F)F)c3)C[C@@H]12)c1ccc2[nH]nnc2c1 is reported as 90% (cell-free assay, competition with immobilised ligand; 1 µM).
COc1cc2ncnc(Nc3ccc(Oc4ccccc4)c(C)c3C)c2cc1OC gave an inhibition of -1% (enzyme activity, inhibitor; 1 µM).
The activity vs control of FC(F)(F)Oc1cccc(-c2cnc3ccc(-c4ccncc4)nn23)c1 is reported as 85% (enzyme activity, inhibitor, radiometric; 1 µM).
